pIC50, pKi: −log10 of the molar value.
Legend:
[1] = target: T1, Adenosine receptor A2b (Homo sapiens, UniProt P29275); assay: Antagonist activity at human adenosine A2B receptor expressed in CHO cells assessed as inhibition of NECA-mediated cAMP accumulation; assay type: functional, cell-based
T1 sequence (P29275 whole entry): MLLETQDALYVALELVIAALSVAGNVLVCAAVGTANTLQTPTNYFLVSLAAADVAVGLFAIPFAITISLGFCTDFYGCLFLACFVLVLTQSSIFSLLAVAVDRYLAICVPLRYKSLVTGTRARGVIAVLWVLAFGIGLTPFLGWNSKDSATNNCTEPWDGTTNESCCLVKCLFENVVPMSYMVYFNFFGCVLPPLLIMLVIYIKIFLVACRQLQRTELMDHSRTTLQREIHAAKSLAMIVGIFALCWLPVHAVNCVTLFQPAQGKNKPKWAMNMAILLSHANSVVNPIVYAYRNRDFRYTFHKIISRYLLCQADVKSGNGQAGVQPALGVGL
How it was run: (§1)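 hA2B-transfected CHO cells grown 48 h after plating, then preincubated 15 min at 37 °C in DMEM with Ro20-1724 (20 µM) and ADA (1 U/mL). Compound (1 nM–10 µM; single-point 10 µM) given 15 min at 37 °C, then 100 nM NECA. Stopped with 0.4 N HCl, neutralized with KOH. cAMP by competitive binding to bovine adrenal binding protein with [3H]cAMP. Mean ± SEM, four experiments in triplicate.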

[2] = target: T2, Adenosine receptor A2a (Homo sapiens, UniProt P29274); assay: Displacement of [3H]NECA from human adenosine A2A receptor expressed in CHO cells at 10 uM; assay type: cell-based
How it was run: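 Membranes (80 µg) from hA2A-expressing CHO cells incubated 90 min at 25 °C in 50 mM Tris-HCl, 2 mM MgCl2, 2 U/mL ADA, pH 7.4, with 30 nM [3H]NECA and compound at 10 µM. Nonspecific binding defined with 100 µM NECA.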

[3] = target: T3, Adenosine receptor A1 (Homo sapiens, UniProt P30542); assay: Displacement of […] from human adenosine A1 receptor expressed in CHO cells; assay type: cell-based
T3 sequence (P30542 whole entry): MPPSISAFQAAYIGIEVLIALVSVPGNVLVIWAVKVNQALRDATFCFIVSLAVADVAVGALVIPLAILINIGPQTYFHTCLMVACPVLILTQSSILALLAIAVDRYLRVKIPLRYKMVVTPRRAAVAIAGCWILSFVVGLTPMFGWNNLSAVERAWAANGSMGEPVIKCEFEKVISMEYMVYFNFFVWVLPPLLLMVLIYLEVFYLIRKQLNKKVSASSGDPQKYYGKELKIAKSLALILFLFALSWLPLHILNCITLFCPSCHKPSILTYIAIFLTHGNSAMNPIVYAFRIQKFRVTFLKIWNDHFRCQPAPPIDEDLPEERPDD

[4] = target: T4, Adenosine receptor A2b (Homo sapiens) (UniProt P29275); assay: Antagonist activity at human adenosine A2B receptor expressed in CHO cells assessed as inhibition of NECA-mediated cAMP accumulation at 10 uM; assay type: functional, cell-based; how it was run: as §1
T4 sequence (whole entry): T1 sequence (P29275 whole entry)

[5] = target: T5, Adenosine receptor A1 (Homo sapiens) (UniProt P30542); assay: Displacement of […] from human adenosine A1 receptor expressed in CHO cells at 10 uM; assay type: cell-based
T5 sequence (whole entry): T3 sequence (P30542 whole entry)
How it was run: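 Membranes (50 µg protein) from CHO cells stably expressing hA1 incubated 180 min at 25 °C in 50 mM Tris-HCl, 2 mM MgCl2, 2 U/mL ADA, pH 7.4, with 3 nM [3H]DPCPX and compound at 10 µM. Nonspecific binding defined with 50 µM R-PIA.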

[6] = target: T2, Adenosine receptor A2a; assay: Displacement of [3H]NECA from human adenosine A2A receptor expressed in CHO cells; assay type: cell-based
[7] = target: T6, Adenosine receptor A3 (Homo sapiens) (UniProt P0DMS8); assay: Displacement of [125I]AB-MECA from human adenosine A3 receptor expressed in CHO cells at 1 uM; assay type: cell-based
T6 sequence (whole entry): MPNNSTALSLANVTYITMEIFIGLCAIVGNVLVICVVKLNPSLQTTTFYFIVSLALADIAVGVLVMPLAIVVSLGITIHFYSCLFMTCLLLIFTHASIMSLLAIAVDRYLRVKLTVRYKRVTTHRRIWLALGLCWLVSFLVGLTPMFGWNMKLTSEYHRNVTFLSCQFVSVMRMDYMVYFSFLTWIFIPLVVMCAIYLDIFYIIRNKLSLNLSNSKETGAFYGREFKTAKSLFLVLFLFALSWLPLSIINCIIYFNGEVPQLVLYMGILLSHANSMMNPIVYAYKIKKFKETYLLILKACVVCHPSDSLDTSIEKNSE

T2 sequence (P29274 whole entry): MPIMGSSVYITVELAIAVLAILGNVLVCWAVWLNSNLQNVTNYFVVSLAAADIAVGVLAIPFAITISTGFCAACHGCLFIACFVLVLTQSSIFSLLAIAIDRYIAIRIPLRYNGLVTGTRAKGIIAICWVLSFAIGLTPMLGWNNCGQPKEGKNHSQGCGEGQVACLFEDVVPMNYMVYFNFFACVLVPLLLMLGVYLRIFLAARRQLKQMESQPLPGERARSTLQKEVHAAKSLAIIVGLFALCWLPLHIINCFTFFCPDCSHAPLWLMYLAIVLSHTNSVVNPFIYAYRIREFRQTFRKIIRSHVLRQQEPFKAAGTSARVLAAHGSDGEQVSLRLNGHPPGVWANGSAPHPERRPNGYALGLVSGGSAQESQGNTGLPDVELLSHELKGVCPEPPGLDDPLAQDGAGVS

Structure (SMILES)	pIC50 [1]	inhibition [2]	pKi [3]	inhibition [4]	inhibition [5]	pKi [6]	inhibition [7]
CCCSc1nc(NC(=O)CC)cc(OC)n1	–	4%	6.31	–	–	–	–
CCCOc1cc(NC(=O)CC)nc(SC)n1	–	–	–	–	19%	6.40	–
CCCOc1cc(NC(C)=O)nc(SCCC)n1	–	30%	5.26	–	–	–	–
COc1cc(NC(C)=O)nc(SC)n1	–	29%	–	–	30%	–	49%
CCCSc1nc(NC(C)=O)cc(OC)n1	–	10%	–	–	43%	–	–
CCCOc1cc(NC(=O)CC)nc(SCCC)n1	–	–	5.84	–	–	7.15	–
CCCOc1cc(NC(C)=O)nc(SC)n1	–	–	–	–	7%	5.95	–
CCCSc1nc(NC(C)=O)cc(OCCc2ccccc2)n1	< 5.00	27%	5.68	13%	–	–	–
CCCSc1nc(NC(C)=O)cc(OCC2CCCCC2)n1	–	33%	–	–	43%	–	–
CCC(=O)Nc1cc(OC)nc(SC)n1	–	21%	–	–	2%	–	51%
CCCOc1cc(NC(C)=O)nc(SCc2ccccc2)n1	–	23%	–	–	34%	–	–

Results, then the compound that gave them:

pIC50 [1]	inhibition [2]	pKi [3]	inhibition [4]	inhibition [5]	pKi [6]	inhibition [7]	Structure (SMILES)
< 5.00	56%	5.35	10%	–	–	–	CCSc1nc(NC(C)=O)cc(OCc2ccc(Cl)cc2)n1
–	29%	–	–	46%	–	–	CCCSc1nc(NC(C)=O)cc(OCc2ccc(Cl)cc2Cl)n1
–	36%	5.61	–	–	–	–	CCCSc1nc(NC(C)=O)cc(OCc2ccccc2)n1
–	–	5.74	–	–	5.38	–	CCCSc1nc(NC(C)=O)cc(OCc2ccccc2Cl)n1
–	41%	6.24	–	–	–	–	CCCSc1nc(NC(C)=O)cc(OCc2cccc(Cl)c2)n1
–	26%	–	–	0%	–	–	CCCCSc1nc(NC(C)=O)cc(OCc2ccc(Cl)cc2)n1
< 5.00	43%	–	0%	17%	–	–	CCCSc1nc(NC(C)=O)cc(OCc2ccc(Cl)cc2)n1
< 5.00	47%	5.61	0%	–	–	–	CCCSc1nc(NC(C)=O)cc(OCc2ccc(OC)cc2)n1

Reference: ChEMBL document CHEMBL1143166, “Derivatives of 4-amino-6-hydroxy-2-mercaptopyrimidine as novel, potent, and selective A3 adenosine receptor antagonists” (J Med Chem, 2008)
